The assay has as its system daptomycin-non-susceptible VRE strain (clinical DRE isolate). The assay is described as follows: Minimum inhibitory concentration. The class given is cell-based, Enterococcus faecium. A digest of the protocol:
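Clinical daptomycin-non-susceptible VRE isolate from a bloodstream infection. Species identified by VITEK 2. […] Fosfomycin MIC by agar dilution and ceftaroline MIC by broth microdilution. Breakpoints per CLSI.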

Converted amounts (≈) assume the structure as drawn.

`CCO/N=C(\C(=O)N[C@@H]1C(=O)N2C(C(=O)[O-])=C(Sc3nc(-c4cc[n+](C)cc4)cs3)CS[C@H]12)c1nsc(N)n1` [Ceftaroline, ceftaroline] displayed a minimal inhibitory concentration (MIC) (Enterococcus, VRE) greater than 8 µg/mL.

For the compound `CCCCCCCCCC(=O)N[C@@H](Cc1c[nH]c2ccccc12)C(=O)N[C@H](CC(N)=O)C(=O)N[C@@H](CC(=O)O)C(=O)N[C@@H]1C(=O)NCC(=O)N[C@@H](CCCN)C(=O)N[C@@H](CC(=O)O)C(=O)N[C@H](C)C(=O)N[C@@H](CC(=O)O)C(=O)NCC(=O)N[C@H](CO)C(=O)N[C@@H]([C@H](C)CC(=O)O)C(=O)N[C@@H](CC(=O)c2ccccc2N)C(=O)O[C@@H]1C` [Daptomycin, daptomycin], the MIC (broth microdilution, cation-adjusted Mueller-Hinton broth supplemented with 50 mg/mL calcium, clinical DRE isolate) came to 8 µg/mL (≈ 4.94 µM).

In turn, `C[C@@H]1O[C@@H]1P(=O)(O)O` [Fosfomycin, fosfomycin] showed a minimal inhibitory concentration (MIC) (Enterococcus, VRE) of 128 µg/mL (≈ 927 µM).

The compound `CN[C@H](CC(C)C)C(=O)N[C@H]1C(=O)N[C@@H](CC(N)=O)C(=O)N[C@H]2C(=O)N[C@H]3C(=O)N[C@H](C(=O)N[C@H](C(=O)O)c4cc(O)cc(O)c4-c4cc3ccc4O)[C@H](O)c3ccc(c(Cl)c3)Oc3cc2cc(c3O[C@@H]2O[C@H](CO)[C@@H](O)[C@H](O)[C@H]2O[C@H]2C[C@](C)(N)[C@H](O)[C@H](C)O2)Oc2ccc(cc2Cl)[C@H]1O` [vancomycin] showed an MIC (Sensititre GPN3F system, clinical DRE isolate) greater than 128 µg/mL.

Broadly, the MIC is the smallest concentration in the dilution series that meets the test's criterion for growth inhibition.

Values taken from PMC12744601 (Infection and Drug Resistance, 2025).
